# Measured values gathered from unrelated publications.
# Target: Glycogen synthase kinase-3 alpha (GSK3A, Homo sapiens, UniProt P49840)
SMILES,test,setting,endpoint,result
Cn1cc(-c2cccc(N3CCc4c(sc5c4CC(C)(C)C5)C3=O)c2CO)cc(Nc2ccncn2)c1=O,"enzyme activity, inhibitor",1 µM,inhibition,4%
O=c1[nH]c2ccccc2n1C1CCN(Cc2ccc(-c3[nH]c4cc5ncnc5cc4nc3-c3ccccc3)cc2)CC1,cell-free assay,0.5 µM,remaining signal,100%
COc1ncccc1-c1cnn2ccc(N3CCN(C(=O)OC(C)C)CC3)nc12,"binding, competition with immobilised ligand",1 µM,remaining binding,100%
C#Cc1n[nH]c2c(-c3cn([C@@H](C)c4ccccc4)c(=O)[nH]c3=O)cc(F)cc12,"enzyme activity, inhibitor",0.1 µM,inhibition,-1.9%
Cn1cncc1[C@@](O)(COc1ccc(C#N)cc1-c1ccc(OC(F)(F)F)cc1)c1ccc(C#N)cc1,"cell-free assay, competition with immobilised ligand",1 µM,remaining binding,100%
Nc1ncc(-c2nc(N3CCOCC3)nc(N3CCOCC3)n2)c(C(F)F)n1,"binding, competition with immobilised ligand",10 µM,remaining binding,91%
C#Cc1n[nH]c2c(-c3cn([C@@H](C)c4ccccn4)c(=O)[nH]c3=O)cc(F)cc12,"enzyme activity, inhibitor",0.1 µM,inhibition,-0.2%
Cn1cc(-c2cc(F)cc(N3CCn4c(cc5c4CCCC5)C3=O)c2CO)cc(Nc2ccc(N3CCN(C4COC4)CC3)cn2)c1=O,"enzyme activity, inhibitor",0.1 µM,inhibition,19%
Cc1nn(C)cc1-c1nc2c(N3CCN(Cc4ccc(Cl)cc4)CC3)c(Cl)cnc2[nH]1,"binding, competition with immobilised ligand",1 µM,remaining binding,100%
